Key:
[1] = species on record: Oryctolagus cuniculus; assay: Functional vascular ET-1 antagonism was determined in rabbit aorta rings with intact endothelium; settings: read-out: pA2 (converted)
[2] = tested on: Rattus norvegicus; assay: Ability to protect rats from ET-1 induced sudden death in rats after peroral administration; assay type: functional
In short: (§1)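 Male Sprague-Dawley rats (280-320 g) were pretreated orally with antagonist 4 h before a tail-vein injection of ET-1 (6 nmol/kg), which causes severe ECG disturbances and lethality within minutes. Oral doses were 10, 30 or 100 mg/kg. Lethality was scored as deaths/n, and ED100 was taken as the dose giving complete protection.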

[3] = molecular target: T1, Endothelin-1 receptor (Homo sapiens, UniProt P25101); assay: Binding affinity towards human Endothelin A receptor by measuring its ability to displace [125I]ET1 from CHO cells; assay type: cell-based
T1 sequence (P25101 whole entry): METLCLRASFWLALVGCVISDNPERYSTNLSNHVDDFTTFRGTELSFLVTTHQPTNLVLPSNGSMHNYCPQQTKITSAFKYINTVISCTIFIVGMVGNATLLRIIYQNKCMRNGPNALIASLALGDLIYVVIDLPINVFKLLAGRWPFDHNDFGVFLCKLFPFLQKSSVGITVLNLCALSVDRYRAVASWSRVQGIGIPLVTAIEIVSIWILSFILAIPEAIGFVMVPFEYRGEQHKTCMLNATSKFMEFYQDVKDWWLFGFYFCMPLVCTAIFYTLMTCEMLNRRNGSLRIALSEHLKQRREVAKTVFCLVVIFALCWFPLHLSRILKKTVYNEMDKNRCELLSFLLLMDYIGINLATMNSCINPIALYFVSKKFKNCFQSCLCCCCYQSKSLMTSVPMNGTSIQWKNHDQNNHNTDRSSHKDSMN

[4] = molecular target: T2, Endothelin receptor type B (Homo sapiens, UniProt P24530); assay: (§2) Binding affinity towards human Endothelin B receptor by measuring its ability to displace [125I]ET-3 from CHO cells; assay type: cell-based
T2 sequence (P24530 whole entry): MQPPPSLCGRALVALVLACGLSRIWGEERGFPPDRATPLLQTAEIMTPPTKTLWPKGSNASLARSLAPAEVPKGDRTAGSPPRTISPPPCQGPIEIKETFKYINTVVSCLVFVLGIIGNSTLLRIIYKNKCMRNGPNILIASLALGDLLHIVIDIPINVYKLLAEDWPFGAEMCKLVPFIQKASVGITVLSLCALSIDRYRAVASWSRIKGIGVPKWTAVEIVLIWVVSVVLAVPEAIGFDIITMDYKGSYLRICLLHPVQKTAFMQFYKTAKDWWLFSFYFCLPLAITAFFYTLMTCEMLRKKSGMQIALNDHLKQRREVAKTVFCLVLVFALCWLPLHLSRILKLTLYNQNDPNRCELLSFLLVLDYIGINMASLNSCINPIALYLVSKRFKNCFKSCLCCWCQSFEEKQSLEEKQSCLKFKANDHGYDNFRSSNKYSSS
In short: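 Membranes ([…]) from stably transfected CHO cells expressing human ET_A or ET_B receptors, or guinea pig cerebellum (ET_B), incubated with 25 pmol/L [125I]ET-1 or [125I]ET-3 with or without drugs; nonspecific binding defined with […] ET-1.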

[5] = molecular target: T3, Endothelin receptor (Rattus norvegicus) (UniProt P26684+P21451); assay: In vivo prevention of ET-1-induced sudden death in 6 rats by pretreatment with endothelin receptor antagonist at a dose of 30 mg/kg p.o.; assay type: functional, organism-based; parameters: dose 30 mg/kg; in short: as §1
[6] = molecular target: T3, Endothelin receptor (Rattus norvegicus); assay: In vivo prevention of ET-1-induced sudden death in 9 rats by pretreatment with endothelin receptor antagonist at a dose of 30 mg/kg p.o.; 9/9; assay type: functional, organism-based; parameters: dose 30 mg/kg; in short: as §1
[7] = tested on: Rattus norvegicus; assay: Ability to protect rats from ET-1 induced sudden death in after peroral administration; assay type: functional; in short: as §1
[8] = molecular target: T3, Endothelin receptor (Rattus norvegicus); assay: In vivo prevention of ET-1-induced sudden death in 5 rats by pretreatment with endothelin receptor antagonist at a dose of 100 mg/kg p.o.; 0/5; assay type: functional, organism-based; parameters: dose 100 mg/kg; in short: as §1
[9] = molecular target: T3, Endothelin receptor (Rattus norvegicus); assay: In vivo prevention of ET-1-induced sudden death in 5 rats by pretreatment with endothelin receptor antagonist at a dose of 10 mg/kg p.o.; 5/5; assay type: functional, organism-based; parameters: dose 10 mg/kg; in short: as §1
[10] = molecular target: T3, Endothelin receptor (Rattus norvegicus); assay: In vivo prevention of ET-1-induced sudden death in 6 rats by pretreatment with endothelin receptor antagonist at a dose of 30 mg/kg p.o.; 0/6; assay type: functional, organism-based; parameters: dose 30 mg/kg; in short: as §1
[11] = tested on: Rattus norvegicus; assay: Ability to protect rats from ET-1 induced sudden death in rats after intravenous administration; assay type: functional
In short: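 Male Sprague-Dawley rats (280-320 g) received antagonist intravenously and were then challenged with ET-1 (6 nmol/kg) injected into a tail vein, a dose that causes lethality within minutes. ED100 was the intravenous dose giving complete protection from sudden death.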

[12] = molecular target: T2, Endothelin receptor type B; assay: as §2; assay type: cell-based; remark: listed apart in the source
[13] = molecular target: T3, Endothelin receptor (Rattus norvegicus); assay: In vivo prevention of ET-1-induced sudden death in 6 rats by pretreatment with endothelin receptor antagonist at a dose of 10 mg/kg p.o.; 6/6; assay type: functional, organism-based; parameters: dose 10 mg/kg; in short: as §1
[14] = molecular target: T3, Endothelin receptor (Rattus norvegicus); assay: In vivo prevention of ET-1-induced sudden death in 6 rats by pretreatment with endothelin receptor antagonist at a dose of 30 mg/kg p.o.; 2/6; assay type: functional, organism-based; parameters: dose 30 mg/kg; in short: as §1

T3 sequence (P21451 whole entry, looked up): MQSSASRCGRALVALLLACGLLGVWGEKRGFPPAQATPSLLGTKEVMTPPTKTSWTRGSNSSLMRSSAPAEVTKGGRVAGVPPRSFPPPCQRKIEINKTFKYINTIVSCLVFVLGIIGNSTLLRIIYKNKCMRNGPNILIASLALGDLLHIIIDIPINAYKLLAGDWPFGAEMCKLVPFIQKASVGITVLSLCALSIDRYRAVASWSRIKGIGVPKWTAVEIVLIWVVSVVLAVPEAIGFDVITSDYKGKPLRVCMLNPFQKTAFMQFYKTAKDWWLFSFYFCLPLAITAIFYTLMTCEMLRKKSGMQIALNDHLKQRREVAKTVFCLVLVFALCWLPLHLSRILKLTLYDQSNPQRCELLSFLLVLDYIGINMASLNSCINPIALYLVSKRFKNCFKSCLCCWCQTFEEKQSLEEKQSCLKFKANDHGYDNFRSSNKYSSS
T3 sequence (P26684 whole entry, looked up): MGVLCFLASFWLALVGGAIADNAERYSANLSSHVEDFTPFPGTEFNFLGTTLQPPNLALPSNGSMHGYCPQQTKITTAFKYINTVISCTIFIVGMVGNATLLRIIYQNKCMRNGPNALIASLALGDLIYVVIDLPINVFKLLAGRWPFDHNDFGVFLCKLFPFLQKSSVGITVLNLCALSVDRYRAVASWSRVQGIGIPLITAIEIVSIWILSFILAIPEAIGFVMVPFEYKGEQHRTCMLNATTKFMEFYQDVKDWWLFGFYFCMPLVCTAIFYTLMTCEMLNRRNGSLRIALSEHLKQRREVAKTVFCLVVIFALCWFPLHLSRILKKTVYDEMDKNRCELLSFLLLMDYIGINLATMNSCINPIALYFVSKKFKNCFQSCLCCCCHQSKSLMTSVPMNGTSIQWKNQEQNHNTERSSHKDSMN

What does the source list for `CCCOc1ccc2c(c1)[C@@H](c1ccc(OC)cc1OCC(=O)O)[C@H](C(=O)O)[C@H]2c1ccc2c(c1)OCO2` [SB-209670]?
Kb [1]: 0.158 nM; ED100 [2]: 100 mg/kg

Which Ki [3] does the source give for `COc1cc(OC)nc(OC(C(=O)O)C(OC)(c2cccc(F)c2)c2cccc(F)c2)n1` (stereo unspecified) here?
The Ki was 11 nM.

`COc1cc(OC)nc(OC(C(=O)O)C(O)(c2ccccc2)c2ccccc2)n1` (stereo unspecified) was tested. Which Ki [3] did it give?
Its Ki is 130 nM.

Which Kb [1] does the source give for `COc1cccc(Oc2c(NS(=O)(=O)c3ccc(C(C)(C)C)cc3)ncnc2OCCO)c1` here?
Its Kb is greater than 1000 nM.

And the ED100 [2]?
The ED100 was greater than 100 mg/kg.

How did the Ki [3] turn out when `COc1cc(OC)nc(OC(C(=O)O)C(OC)(c2cccc(C)c2)c2cccc(C)c2)n1` (stereo unspecified) was run?
Its Ki is 24 nM.

Which Ki [3] does the source give for `COc1cc(C)nc(OC(C(=O)O)C(OC)(c2ccccc2)c2ccccc2)n1` (stereo unspecified) here?
Its Ki is 0.12 nM.

How did the Ki [4] turn out when `COC(=O)C(Oc1nc(OC)cc(OC)n1)C(C)(Oc1ccc(SC)cc1)c1ccccc1` (stereo unspecified) was run?
Its Ki is 4700 nM.

What about the Ki [3] of the same compound?
Its Ki is 160 nM.

For `Cc1noc(NS(=O)(=O)c2cccc3c(N(C)C)cccc23)c1C` [BMS-182874], which Kb [1] is on record?
Its Kb is 81.3 nM.

What about the Lethality [5] of the same compound?
Its Lethality is 6.

What about the ED100 ([2]; po) of the same compound?
Its ED100 is greater than 100 mg/kg.

`CCOc1cc(OCC)nc(OC(C(=O)O)C(OC)(c2ccccc2)c2ccccc2)n1` (stereo unspecified) was tested. Which Ki [3] did it give?
The Ki was 174 nM.

How did the Ki [3] turn out when `COc1cc(OC)nc(OC(C(=O)O)C(OC)(c2ccc(Cl)cc2)c2ccc(Cl)cc2)n1` (stereo unspecified) was run?
The Ki was 245 nM.

For `COC(c1ccccc1)(c1ccccc1)C(Oc1nc(C)cc(C)n1)C(=O)O` (stereo unspecified), which Ki [3] is on record?
Its Ki is 1 nM.

For `COc1cc(OC)nc(OC(C(=O)O)C(OC)(c2ccc(C)cc2)c2ccc(C)cc2)n1` (stereo unspecified), which Ki [3] is on record?
The Ki was 200 nM.

`CCc1cc(CC)nc(OC(C(=O)O)C(OC)(c2ccccc2)c2ccccc2)n1` (stereo unspecified) was tested. Which Ki [3] did it give?
The Ki was 1 nM.

For `COC(=O)C(Oc1nc(OC)cc(OC)n1)C(C)(Oc1ccc(C(C)C)cc1)c1ccccc1` (stereo unspecified), which Ki [4] is on record?
Its Ki is 3000 nM.

What about the Ki [3] of the same compound?
Its Ki is 250 nM.

With `COc1cc(OC)nc(OC(C(=O)O)C(OCCC(C)(C)C)(c2ccccc2)c2ccccc2)n1` (stereo unspecified) as the compound, how does the Ki [3] read?
Its Ki is 340 nM.

Which Ki [3] does the source give for `COc1nc(OC(C(=O)O)C(OC)(c2ccccc2)c2ccccc2)nc2c1CCC2` (stereo unspecified) here?
The Ki was 0.4 nM.

What about the Lethality [6] of the same compound?
The Lethality was 9.

What about the Kb [1] of the same compound?
The Kb was 0.575 nM.

What about the ED100 [7] of the same compound?
Its ED100 is 100 mg/kg.

And the Lethality [8]?
The Lethality was 0.

How did the Lethality [9] turn out when `COc1cc(OC)nc(OC(C(=O)O)C(OC)(c2ccccc2)c2ccccc2)n1` (stereo unspecified) was run?
Its Lethality is 5.

What about the Kb [1] of the same compound?
The Kb was 45.7 nM.

And the Lethality [10]?
The Lethality was 0.

And the ED100 [11]?
The ED100 was 10 mg/kg.

And the Ki [12]?
The Ki was 371 nM.

And the ED100 [2]?
Its ED100 is 30 mg/kg.

For `CCc1cc(C)nc(OC(C(=O)O)C(OC)(c2ccccc2)c2ccccc2)n1` (stereo unspecified), which Ki [3] is on record?
Its Ki is 0.7 nM.

`COc1cc(OC)nc(OC(C(=O)O)C(OC)(c2ccccc2F)c2ccccc2F)n1` (stereo unspecified) was tested. Which Ki [3] did it give?
The Ki was 150 nM.

How did the Ki [3] turn out when `COc1cccc(C(OC)(c2cccc(OC)c2)C(Oc2nc(OC)cc(OC)n2)C(=O)O)c1` (stereo unspecified) was run?
Its Ki is 22 nM.

Which Ki [3] does the source give for `COc1nc(OC(C(=O)O)C(OC)(c2ccccc2)c2ccccc2)nc2c1CCO2` (stereo unspecified) here?
The Ki was 0.9 nM.

And the Kb [1]?
Its Kb is 0.933 nM.

What about the Lethality [13] of the same compound?
Its Lethality is 6.

And the Lethality [14]?
Its Lethality is 2.

What about the ED100 [2] of the same compound?
The ED100 was 100 mg/kg.

And the Lethality [8]?
The Lethality was 0.
